As a reminder, the IC50 is the concentration needed to halve the response being measured. For orientation: inhibition in vivo means the change of the read-out against control, counted positive when it falls.

The structures appear in SMILES notation. Activity calls are given as the source filed them. The rule behind the calls is not given here.

The results in this text go back to ChEMBL document CHEMBL3244353, “Antiallergy activity of substituted 11-oxo-11 H-pyrido[2,1-b]quinazoline-8-carboxylic acids” (J Med Chem, 1979).

Test [1] concerns Rattus norvegicus. Nature of the test: Antiallergic activity in iv dosed rat assessed as inhibition of ovalbumin-induced passive cutaneous anaphylaxis. It is filed as functional. The note with it: for ED50: Rattus norvegicus, iv, read-out: ID50 (the source's name). A digest of the protocol:
(§1)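 Rats were passively sensitized by intradermal injection of antiserum dilutions on the back. 48 h later they received 1 mg ovalbumin iv in 1 mL saline with 0.25% Evans Blue. Compound was dissolved in the antigen solution, using a slight molar excess of sodium bicarbonate if needed, and given with it. Mean orthogonal spot diameter was read on reflected dorsal skin. Percent inhibition was taken against the extrapolated base value. n=5 per group; Student's t test, p≤0.05.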

The test system of test [2] is Rattus norvegicus. Put plainly: Antiallergic activity in po dosed rat assessed as inhibition of ovalbumin-induced passive cutaneous anaphylaxis. The note with it: for ED50: read-out: ID50 (the source's name). It counts as functional. The method, boiled down: (§2)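 Passive cutaneous anaphylaxis in rats sensitized intradermally with antiserum 48 h before iv challenge with 1 mg ovalbumin plus 0.25% Evans Blue. Drug was suspended in 1% gum tragacanth in saline and given orally 10-15 min before antigen. Spot diameter was read on reflected dorsal skin. Percent inhibition was taken against the extrapolated base value. Groups of five; ID50 in mg/kg.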

A short description of test [3]: Antiallergic activity in rat peritoneal mast cells assessed as inhibition of ovalbumin-induced histamine release after 15 mins. It counts as functional, cell-based. The note with it: Mast cell, 0.25 h. The method, boiled down:
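Rat peritoneal mast cells were passively sensitized with the PCA antiserum, washed, and resuspended in Hank's balanced salt solution containing ovalbumin 20 mcg/mL plus drug. After 15 min at 37 °C, histamine released into the supernatant was measured fluorometrically. Value is the concentration giving 50% inhibition.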

Test [4] has as its system Rattus norvegicus. Nature of the test: Antiallergic activity in rat assessed as inhibition of ovalbumin-induced passive cutaneous anaphylaxis at 0.5 mg/kg, iv measured after 14 days. It counts as functional. The method, boiled down:
as §1

In test [5] the test system is Rattus norvegicus. Put plainly: Antiallergic activity in rat assessed as inhibition of ovalbumin-induced passive cutaneous anaphylaxis at 1 mg/kg, iv measured after 14 days. It is filed as functional. A digest of the protocol:
as §1

Test [6] relates to Rattus norvegicus. Nature of the test: Antiallergic activity in po dosed rat allergic bronchoconstriction model assessed as reduction in respiratory flow rate administered 15 to 30 mins prior to ovalbumin challenge measured after 10 mins. It is filed as functional. A digest of the protocol:
(§3)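 Rats were immunized im with 1 mg ovalbumin on alumina, three times on alternate days. On day 8, 9 or 10 they were anesthetized with pentobarbital 60 mg/kg ip, tracheally cannulated and allowed to breathe spontaneously via a pneumotachograph. Drug was given orally 15 and 30 min before iv jugular 1 mg ovalbumin. Fall in respiratory flow rate and 10-min survival were recorded. Value is the mg/kg po dose inhibiting a 40% flow reduction.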

Test [7] relates to Rattus norvegicus. Nature of the test: Antiallergic activity in po dosed rat allergic bronchoconstriction model assessed as survival from death by bronchoconstriction administered 15 to 30 mins prior to ovalbumin challenge measured after 10 mins. It is filed as functional. The note with it: read-out: ID50 (the source's name). A digest of the protocol: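 Rats immunized im with 1 mg ovalbumin on alumina in the nuchal region, three times on alternate days. On day 8, 9 or 10 they were anaesthetised (pentobarbital 60 mg/kg ip), tracheally cannulated and breathed spontaneously. Drug was given po 15 and 30 min before a 1 mg ovalbumin iv (jugular) challenge. Survival was scored over 10 min, giving the po dose that prevents death in 50% of animals.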

The subject of test [8] is Rattus norvegicus. Put plainly: Antiallergic activity in po dosed rat assessed as inhibition of ovalbumin-induced passive cutaneous anaphylaxis relative to doxantrazole. It is filed as functional. The method, boiled down:
as §2

Test [9] relates to Rattus norvegicus. Put plainly: Antiallergic activity in rat assessed as inhibition of ovalbumin-induced passive cutaneous anaphylaxis at 0.5 mg/kg, iv measured after 14 days relative to cromolyn sodium. It counts as functional. A digest of the protocol: as §1
Test [10] has as its system Rattus norvegicus. Put plainly: Antiallergic activity in rat assessed as inhibition of ovalbumin-induced passive cutaneous anaphylaxis at 0.5 mg/kg, iv measured after 14 days relative to doxantrazole. It counts as functional. A digest of the protocol:
as §1

Test [11] concerns Rattus norvegicus. Put plainly: Antiallergic activity in po dosed rat allergic bronchoconstriction model assessed as reduction in respiratory flow rate administered 15 to 30 mins prior to ovalbumin challenge measured after 10 mins relative to doxantrazole. It is filed as functional. The method, boiled down: as §3
Test [12] deals with Rattus norvegicus. Nature of the test: Antiallergic activity in po dosed rat allergic bronchoconstriction model assessed as survival from death by bronchoconstriction administered 15 to 30 mins prior to ovalbumin challenge measured after 10 mins relative to doxantrazole. It is filed as functional.
For another test, the species on record is Cavia porcellus. Nature of the test: Antagonist activity at histamine receptor in guinea pig ileum assessed as reduction in histamine-induced contractions up to 0.1 mM. It is filed as tissue-based.
The test system of test [13] is Rattus norvegicus. Put plainly: Antiallergic activity in rat assessed as inhibition of ovalbumin-induced passive cutaneous anaphylaxis at 10 mg/kg, ip measured after 14 days. It counts as functional. The note with it: route intraperitoneal.

In the case of `O=C([O-])c1cc(=O)c2c(OCC(O)COc3cccc4oc(C(=O)[O-])cc(=O)c34)cccc2o1.[Na+].[Na+]` [CROMOLYN SODIUM], the ED50 in the test on Rattus norvegicus [1] was determined as 1 mg/kg. In addition, in the test on Rattus norvegicus [2], the ID50 entry is “inactive”. Also, the 50% inhibitory concentration (IC50) in [3] worked out at 6.5 µM.

As for `C=CCOc1ccc2nc3ccc(C(=O)O)cn3c(=O)c2c1`, the ED50 with Rattus norvegicus [2] was greater than 1 mg/kg.

On to `Cl.O=C(O)c1ccc2nc3ccccc3c(=O)n2c1`, for which the inhibition in vivo at 0.5 mg/kg in the test with Rattus norvegicus [4] turned out to be 45%. The ED50 in the test with Rattus norvegicus [1] is 0.5 mg/kg; with Rattus norvegicus [2] it was 2.5 mg/kg.

Regarding `O=C(O)c1ccc2nc3ccc(O)cc3c(=O)n2c1`, the inhibition in vivo at 0.5 mg/kg with Rattus norvegicus [4] stood at 100%. The results for the ED50 with Rattus norvegicus [1] and with Rattus norvegicus [2] were 0.05 mg/kg and 5 mg/kg, respectively.

Consider `O=C(O)c1ccc2nc3cc(O)c(O)cc3c(=O)n2c1`, for which the ED50 in the test with Rattus norvegicus [2] is greater than 1 mg/kg.

Consider `Cc1cc2nc3ccc(C(=O)O)cn3c(=O)c2cc1C`, for which the inhibition in vivo at 0.5 mg/kg in the test on Rattus norvegicus [4] is 25%. Moreover, the ED50 with Rattus norvegicus [2] is 2 mg/kg.

As to `COc1ccc2nc3ccc(C(=O)O)cn3c(=O)c2c1`, the inhibition in vivo at 0.5 mg/kg in the test on Rattus norvegicus [4] stood at 100%. For the same molecule, the ED50 turned out to be 0.05 mg/kg with Rattus norvegicus [1] and 0.5 mg/kg with Rattus norvegicus [2].

Regarding `COc1ccc2c(=O)n3cc(C(=O)O)ccc3nc2c1`, the inhibition in vivo at 1 mg/kg in the test with Rattus norvegicus [5] was 100%. In the test on Rattus norvegicus [2], the ED50 was greater than 2 mg/kg.

For the molecule `CCCOc1ccc2nc3ccc(C(=O)O)cn3c(=O)c2c1`, the inhibition in vivo at 0.5 mg/kg in the test with Rattus norvegicus [4] was 100%. For the same molecule, the ED50 with Rattus norvegicus [2] was 2 mg/kg.

As for `CCCCOc1ccc2nc3ccc(C(=O)O)cn3c(=O)c2c1`, in the test with Rattus norvegicus [4], the inhibition in vivo at 0.5 mg/kg stood at 88%. Further, the ED50 in the test on Rattus norvegicus [2] is greater than 2 mg/kg.

As to `CCOc1ccc2nc3ccc(C(=O)O)cn3c(=O)c2c1`, the ED50 in the test on Rattus norvegicus [2] is greater than 1 mg/kg.

Consider `O=C(O)c1ccc2nc3cc(Cl)ccc3c(=O)n2c1`, for which the ED50 in the test on Rattus norvegicus [2] is 5 mg/kg.

In the case of `O=C(O)c1ccc2nc3ccc(OCCO)cc3c(=O)n2c1`, the ED50 with Rattus norvegicus [2] was greater than 1 mg/kg.

`Cc1ccc2nc3ccc(C(=O)O)cn3c(=O)c2c1`: the inhibition in vivo at 0.5 mg/kg in the test on Rattus norvegicus [4] worked out at 100%. The ID100 with Rattus norvegicus [1] was 2.5 mg/kg. Also, the ED50 was found to be 0.05 mg/kg in the test on Rattus norvegicus [1], 0.75 mg/kg in the test on Rattus norvegicus [2] and 12.5 mg/kg with Rattus norvegicus [7]. In [3], the 50% inhibitory concentration (IC50) worked out at 0.94 µM. Also, the ID40 in the test on Rattus norvegicus [6] is 9.3 mg/kg. Further, the “fold change (FC)” value stood at 4 in the test on Rattus norvegicus [8]; 30 with Rattus norvegicus [9]; 30 in the test with Rattus norvegicus [10]; 4.6 in the test on Rattus norvegicus [11]; 10 in the test with Rattus norvegicus [12]. In addition, the inhibition entry in the test filed under Cavia porcellus is “inactive”.

In the case of `O=C(O)c1ccc2nc3cc(O)ccc3c(=O)n2c1`, the inhibition in vivo at 0.5 mg/kg in the test on Rattus norvegicus [4] is 36%.

For the molecule `O=C(O)c1ccc2nc3cc4c(cc3c(=O)n2c1)OCO4`, in the test on Rattus norvegicus [4], the inhibition in vivo at 0.5 mg/kg is 30%.

Turning to `COc1cc2nc3ccc(C(=O)O)cn3c(=O)c2cc1OC`, in the test with Rattus norvegicus [4], the inhibition in vivo at 0.5 mg/kg stood at 100%. Also, the results for the ED50 in the test on Rattus norvegicus [1] and in the test with Rattus norvegicus [2] were 0.05 mg/kg and 10 mg/kg, respectively.

On to `Cc1ccc2c(=O)n3cc(C(=O)O)ccc3nc2c1`, for which the inhibition in vivo at 10 mg/kg with Rattus norvegicus [13] was 54%.

On to `O=C1c2ccccc2S(=O)(=O)c2cc(-c3nn[nH]n3)ccc21` [DOXANTRAZOLE], for which the ID100 with Rattus norvegicus [1] came to 10 mg/kg. The ED50 turned out to be 1.5 mg/kg in the test on Rattus norvegicus [1], 5 mg/kg in the test on Rattus norvegicus [2] and 125 mg/kg in the test with Rattus norvegicus [7]. Also, in test [3], the IC50 is 0.48 µM. Also, the ID40 in the test on Rattus norvegicus [6] was 43 mg/kg.

Regarding `O=C(O)c1ccc2nc3ccc(Cl)cc3c(=O)n2c1`, in the test with Rattus norvegicus [4], the inhibition in vivo at 0.5 mg/kg turned out to be 40%.

Regarding `O=C(O)c1ccc2nc3ccc(Br)cc3c(=O)n2c1`, the inhibition in vivo at 0.5 mg/kg in the test on Rattus norvegicus [4] was 34%. The ED50 in the test with Rattus norvegicus [2] amounted to 1 mg/kg.
